{
  "source": "ChEMBL document CHEMBL4359814",
  "about": "“A Potent Isoprenylcysteine Carboxylmethyltransferase (ICMT) Inhibitor Improves Survival in Ras-Driven Acute Myeloid Leukemia” (J Med Chem, 2019)",
  "key": {"[1]": {"target": "T1, Protein farnesyltransferase (Homo sapiens) (UniProt P49354+P49356)", "assay": "Inhibition of FTase in human PC3 cells assessed as reduction in HDJ2 farnesylation at 10 uM measured after 24 hrs by Western blot analysis", "format": "cell-based"}, "Homo sapiens [2]": {"species": "Homo sapiens", "assay": "Inhibition of GGTase in human PC3 cells assessed as reduction in Rap1A geranylgeranylation at 10 uM measured after 24 hrs by Western blot analysis", "format": "cell-based"}, "[3]": {"assay": "Permeability of the compound", "format": "ADME", "how_it_was_run": "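Parallel artificial membrane assay, expressed as percentage of compound passing through the membrane. Mean±SEM of at least two independent experiments in duplicate.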"}, "Albumin": {"target": "Albumin (Homo sapiens, UniProt P02768)", "sequence (P02768 whole entry)": "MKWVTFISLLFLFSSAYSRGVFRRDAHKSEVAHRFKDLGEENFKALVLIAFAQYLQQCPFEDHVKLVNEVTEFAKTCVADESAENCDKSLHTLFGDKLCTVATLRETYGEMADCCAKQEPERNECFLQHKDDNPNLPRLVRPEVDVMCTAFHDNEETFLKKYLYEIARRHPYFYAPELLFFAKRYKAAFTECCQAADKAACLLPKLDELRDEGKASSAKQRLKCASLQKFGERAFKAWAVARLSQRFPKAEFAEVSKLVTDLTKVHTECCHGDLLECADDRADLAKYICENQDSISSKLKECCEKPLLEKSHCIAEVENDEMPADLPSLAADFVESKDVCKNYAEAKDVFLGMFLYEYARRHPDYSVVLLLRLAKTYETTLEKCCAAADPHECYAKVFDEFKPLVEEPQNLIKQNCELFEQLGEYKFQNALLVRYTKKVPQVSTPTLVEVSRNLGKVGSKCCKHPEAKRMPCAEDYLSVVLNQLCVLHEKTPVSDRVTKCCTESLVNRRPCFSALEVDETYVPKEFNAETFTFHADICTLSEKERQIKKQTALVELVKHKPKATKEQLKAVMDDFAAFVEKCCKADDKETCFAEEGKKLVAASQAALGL", "assay": "Binding affinity to human serum albumin", "format": "ADME", "settings": "for fraction unbound: human, human serum albumin, read-out: PB (converted)"}, "[4]": {"assay": "Drug level in NSG mouse plasma at 25 mg/kg, ip measured after 1 hr by LC-MS/MS analysis", "format": "ADME, organism-based", "how_it_was_run": "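8-week female mice received a single 25 mg/kg ip dose. Blood was taken by cardiac puncture at set time points (n=3 per point), clotted 30 min at rt and centrifuged. Serum was extracted with cold acetonitrile, filtered, and analysed by LC-MS/MS on a C18 column using positive ESI and MRM transition 423.50 > 289.05.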"}, "CAAX prenyl protease 2": {"target": "T2, CAAX prenyl protease 2 (Homo sapiens, UniProt Q9Y256)", "T2 sequence (Q9Y256 whole entry)": "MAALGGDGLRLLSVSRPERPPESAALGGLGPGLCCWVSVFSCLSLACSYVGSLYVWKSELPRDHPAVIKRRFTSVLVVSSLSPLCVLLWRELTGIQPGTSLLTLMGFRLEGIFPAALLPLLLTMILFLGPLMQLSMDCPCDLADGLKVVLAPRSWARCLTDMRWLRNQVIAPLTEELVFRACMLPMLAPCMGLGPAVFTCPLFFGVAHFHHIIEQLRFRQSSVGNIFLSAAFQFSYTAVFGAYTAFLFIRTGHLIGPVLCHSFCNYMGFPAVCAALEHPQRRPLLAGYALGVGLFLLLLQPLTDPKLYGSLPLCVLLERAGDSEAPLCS", "assay": "Inhibition of Rce1 in human PC3 cells at 10 uM using KSKTKC(f)VI as substrate measured after 24 hrs by LC-MS/MS analysis", "format": "cell-based", "how_it_was_run": "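PC-3 cells were incubated ±10 μM compound for 24 h and homogenised in 100 mM HEPES pH 7.5, 5 mM MgCl2, 0.5% NP-40. Homogenate, 0.2 mg, was reacted with 250 μM KSKTKC(f)VI for 60 min at 37 °C. Reactions were stopped with ice-cold acetonitrile, and the M+2/2 ion was followed by HPLC-MS/MS.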"}, "[5]": {"target": "Tyrosine-protein kinase Fyn (Homo sapiens) (UniProt P06241)", "sequence (P06241 2-537 limits assumed)": "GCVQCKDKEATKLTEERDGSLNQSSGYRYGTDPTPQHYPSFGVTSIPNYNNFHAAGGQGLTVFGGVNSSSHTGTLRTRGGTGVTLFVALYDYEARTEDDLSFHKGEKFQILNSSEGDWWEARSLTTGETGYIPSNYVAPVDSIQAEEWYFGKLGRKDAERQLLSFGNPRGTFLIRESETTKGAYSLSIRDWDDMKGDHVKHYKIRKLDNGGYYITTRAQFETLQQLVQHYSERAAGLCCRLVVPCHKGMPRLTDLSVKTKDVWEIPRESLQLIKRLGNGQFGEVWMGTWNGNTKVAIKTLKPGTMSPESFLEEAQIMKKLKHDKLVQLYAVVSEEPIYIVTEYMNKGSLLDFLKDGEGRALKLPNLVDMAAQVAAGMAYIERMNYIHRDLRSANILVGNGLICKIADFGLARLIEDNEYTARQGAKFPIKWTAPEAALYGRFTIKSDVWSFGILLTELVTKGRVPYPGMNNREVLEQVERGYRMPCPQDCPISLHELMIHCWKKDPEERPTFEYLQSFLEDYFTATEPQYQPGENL", "assay": "Effect on GFP-fused Fyn (unknown origin) transfected in human AD293 cells assessed as induction of Fyn mislocalization at 5 uM by laser confocal microscopic analysis", "format": "cell-based"}, "[6]": {"assay": "[…] at 25 mg/kg, ip measured up to 6 hrs by LC-MS/MS analysis", "format": "ADME, organism-based", "settings": "NSG, mouse, plasma"}, "[7]": {"assay": "Drug level in NSG mouse plasma xenografted with human HL60 cells at 25 mg/kg, ip administered 5 days a week followed by 2 days interval for 15 days measured 2 hrs post-last dose by LC-MS/MS analysis", "format": "ADME, organism-based"}, "[8]": {"target": "Protein-S-isoprenylcysteine O-methyltransferase (Homo sapiens) (UniProt O60725)", "sequence (O60725 whole entry, the tested form may be a part)": "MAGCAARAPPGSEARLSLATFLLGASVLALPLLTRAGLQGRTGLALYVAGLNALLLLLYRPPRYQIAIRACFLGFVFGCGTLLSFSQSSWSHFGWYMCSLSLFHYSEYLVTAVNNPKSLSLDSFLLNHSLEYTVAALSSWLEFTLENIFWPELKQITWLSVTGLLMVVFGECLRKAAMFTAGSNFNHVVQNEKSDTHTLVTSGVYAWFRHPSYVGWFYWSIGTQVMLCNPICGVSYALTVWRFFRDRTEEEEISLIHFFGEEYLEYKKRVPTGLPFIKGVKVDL", "assay": "Inhibition of recombinant human ICMT expressed in Sf9 insect cell membranes at 50 uM using biotin-farnesyl-L-cysteine as substrate preincubated for 15 mins followed by substrate addition and measured after 30 mins by scintillation counting analysis relative to control"}, "Homo sapiens [9]": {"species": "Homo sapiens", "assay": "Inhibition of GGTase in human PC3 cells assessed as reduction in Rap1A geranylgeranylation at 1 uM measured after 24 hrs by Western blot analysis", "format": "cell-based"}, "[10]": {"target": "T1, Protein farnesyltransferase (Homo sapiens)", "settings": "1 uM"}, "PANC-1": {"tested_on": "PANC-1", "assay": "Induction of apoptosis in human PANC1 cells assessed as increase in sub-G0/G1 population at 50 uM measured after 24 hrs by propidium iodide staining based flow cytometry", "format": "functional, cell-based"}, "PC-3 [11]": {"tested_on": "PC-3", "assay": "Induction of apoptosis in human PC3 cells assessed as increase in caspase 3 activity at 25 uM", "format": "functional, cell-based"}, "PC-3 [12]": {"tested_on": "PC-3", "assay": "Induction of apoptosis in human PC3 cells assessed as increase in cleaved PARP expression at 25 uM measured after 24 hrs by Western blot analysis", "format": "functional, cell-based"}, "Capan-2": {"tested_on": "Capan-2", "assay": "Induction of apoptosis in human Capan2 cells assessed as increase in sub-G0/G1 population at 50 uM measured after 24 hrs by propidium iodide staining based flow cytometry", "format": "functional, cell-based"}, "[13]": {"target": "Protein-S-isoprenylcysteine O-methyltransferase (Homo sapiens) (UniProt O60725)", "assay": "Inhibition of ICMT in human AD293 cells transfected GFP-fused K-Ras4A assessed as induction of K-Ras4A mislocalization at 5 uM by laser scanning confocal microscopic analysis", "format": "cell-based", "how_it_was_run": "(§1)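 AD-293 cells were transiently transfected with GFP fusion plasmids of H-Ras, K-Ras4A, K-Ras4B or N-Ras. They were treated overnight with 5 μM compound or DMSO, then imaged live by laser scanning confocal microscopy. Three independent transfections were performed in triplicate.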"}, "[14]": {"target": "Protein-S-isoprenylcysteine O-methyltransferase (Homo sapiens) (UniProt O60725)", "assay": "Inhibition of ICMT in human AD293 cells transfected GFP-fused K-Ras4B assessed as induction of K-Ras4B mislocalization at 5 uM by laser scanning confocal microscopic analysis", "format": "cell-based", "how_it_was_run": "as §1"}, "[15]": {"target": "Protein-S-isoprenylcysteine O-methyltransferase (Homo sapiens) (UniProt O60725)", "assay": "Inhibition of ICMT in human AD293 cells transfected GFP-fused H-Ras assessed as induction of H-Ras mislocalization at 5 uM by laser scanning confocal microscopic analysis", "format": "cell-based", "how_it_was_run": "as §1"}, "PC-3 [16]": {"tested_on": "PC-3", "assay": "Induction of autophagy in human PC3 cells assessed as increase in LC3 expression at 25 uM measured after 24 hrs by Western blot analysis", "format": "functional, cell-based"}, "PK9": {"tested_on": "PK9", "assay": "Induction of apoptosis in human PK9 cells assessed as increase in sub-G0/G1 population at 50 uM measured after 24 hrs by propidium iodide staining based flow cytometry", "format": "functional, cell-based"}, "[17]": {"target": "Protein-S-isoprenylcysteine O-methyltransferase (Homo sapiens) (UniProt O60725)", "assay": "Inhibition of ICMT in human PC3 cells assessed as induction of mislocalization of endogenous Ras at 5 uM preincubated for 48 hrs followed by compound washout and subsequent compound addition measured after 72 hrs by Hoechst 33258 staining-based confocal microscopic analysis", "format": "cell-based", "how_it_was_run": "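PC3 cells were seeded at 2×10^4 on poly-D-lysine coverslips for 24 h in RPMI with 10% FBS. They were treated with compound or DMSO for 120 h, with medium and compound renewed at 48 h. Cells were fixed in 4% PFA, permeabilised with Triton X-100, and stained with anti-Ras and a fluorescent secondary, with Hoechst for nuclei. Imaging used a 60X confocal objective, and membrane Ras signal was quantified.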"}, "MIA PaCa-2": {"tested_on": "MIA PaCa-2", "assay": "Induction of apoptosis in human MIAPaCa2 cells assessed as increase in sub-G0/G1 population at 50 uM measured after 24 hrs by propidium iodide staining based flow cytometry", "format": "functional, cell-based"}, "[18]": {"target": "Protein-S-isoprenylcysteine O-methyltransferase (Homo sapiens) (UniProt O60725)", "assay": "Inhibition of ICMT in human AD293 cells transfected GFP-fused N-Ras assessed as induction of N-Ras mislocalization at 5 uM by laser scanning confocal microscopic analysis", "format": "cell-based", "how_it_was_run": "as §1"}, "HuP-T4": {"tested_on": "HuP-T4", "assay": "Induction of apoptosis in human HUPT4 cells assessed as increase in sub-G0/G1 population at 50 uM measured after 24 hrs by propidium iodide staining based flow cytometry", "format": "functional, cell-based"}},
  "note": "Calls of active or inactive are those of the source. No cut-off for these calls is given here.",
  "data": [
    {"compound": "COC(=O)[C@H](CC(C)C)NC(=O)c1ccc(NC[C@@H](N)CS)cc1-c1cccc2ccccc12", "values": [
      {"measurement": "inhibition", "setting": "[1]", "value": "inactive"},
      {"measurement": "inhibition", "setting": "Homo sapiens [2]", "value": "Active"}
    ]},
    {"compound": "CCCCCCCCN(CCC(=O)Nc1ccccc1)CCC(=O)Nc1ccccc1", "values": [
      {"measurement": "inhibition", "setting": "[1]", "value": "inactive"},
      {"measurement": "permeability", "setting": "[3]", "value": 68, "unit": "%"},
      {"measurement": "Kd", "setting": "Albumin", "value": 28, "unit": "µM"},
      {"measurement": "fraction unbound", "setting": "Albumin", "value": 0.046},
      {"measurement": "concentration at 1 h", "setting": "[4]", "value": 1700, "unit": "nM"},
      {"measurement": "inhibition (INH)", "setting": "CAAX prenyl protease 2", "value": "Not Active"},
      {"measurement": "Activity", "setting": "[5]", "value": "inactive"},
      {"measurement": "concentration at 6 h", "setting": "[6]", "value": 480, "unit": "nM"},
      {"measurement": "concentration at 2 h", "setting": "[7]", "value": 736, "unit": "nM"}
    ]},
    {"compound": "CCCCCCCCN(CCC(=O)Nc1ccccc1)CCS(=O)(=O)N(C)c1ccccc1", "values": [
      {"measurement": "inhibition", "setting": "[8]", "value": 10, "unit": "%"}
    ]},
    {"compound": "NC(=O)N1CCC(CC(=O)N2CCC([C@H]3c4ncc(Br)cc4CCc4cc(Cl)cc(Br)c43)CC2)CC1", "values": [
      {"measurement": "inhibition", "setting": "Homo sapiens [9]", "value": "inactive"},
      {"measurement": "inhibition", "setting": "[10]", "value": "Active"}
    ]},
    {"compound": "CCCCCCCCN(CCS(=O)(=O)Nc1ccccc1)CCS(=O)(=O)Nc1ccccc1", "values": [
      {"measurement": "inhibition", "setting": "[8]", "value": 34, "unit": "%"}
    ]},
    {"compound": "CCCCCCCCN(CCC(=O)Nc1ccccc1)CCS(=O)(=O)Nc1ccccc1", "values": [
      {"measurement": "inhibition", "setting": "[8]", "value": 22, "unit": "%"}
    ]},
    {"compound": "CCCCCCCCN(CCS(=O)(=O)N(C)c1ccccc1)CCS(=O)(=O)N(C)c1ccccc1", "values": [
      {"measurement": "inhibition", "setting": "[8]", "value": 12, "unit": "%"}
    ]},
    {"compound": "CCCCCCCCN(CCC(=O)Nc1ccccc1)CCC(=O)NC1CCCCC1", "values": [
      {"measurement": "permeability", "setting": "[3]", "value": 50, "unit": "%"},
      {"measurement": "Kd", "setting": "Albumin", "value": 3, "unit": "µM"},
      {"measurement": "fraction unbound", "setting": "Albumin", "value": 0.005}
    ]},
    {"compound": "CCOCCOCCN(CCC(=O)Nc1ccccc1)CCC(=O)Nc1ccccc1", "values": [
      {"measurement": "inhibition", "setting": "[8]", "value": 15, "unit": "%"}
    ]},
    {"compound": "CCCCCCCCn1cc(CC(N)=O)c2cc(-c3cccc(C)c3)ccc21", "values": [
      {"measurement": "Activity", "setting": "PANC-1", "value": "Active"},
      {"measurement": "Activity", "setting": "PC-3 [11]", "value": "Active"},
      {"measurement": "Activity", "setting": "PC-3 [12]", "value": "Active"},
      {"measurement": "Activity", "setting": "Capan-2", "value": "Active"},
      {"measurement": "inhibition", "setting": "[13]", "value": "Active"},
      {"measurement": "inhibition", "setting": "[14]", "value": "Active"},
      {"measurement": "inhibition", "setting": "[15]", "value": "Active"},
      {"measurement": "Activity", "setting": "PC-3 [16]", "value": "Active"},
      {"measurement": "Activity", "setting": "PK9", "value": "Active"},
      {"measurement": "Activity", "setting": "[5]", "value": "inactive"},
      {"measurement": "inhibition", "setting": "[17]", "value": "Active"},
      {"measurement": "Activity", "setting": "MIA PaCa-2", "value": "Active"},
      {"measurement": "inhibition", "setting": "[18]", "value": "Active"},
      {"measurement": "Activity", "setting": "HuP-T4", "value": "Active"}
    ]},
    {"compound": "CCCCCCCCN(CCC(=O)Nc1ccccc1)CCC(=O)Nc1ccc(F)cc1", "values": [
      {"measurement": "permeability", "setting": "[3]", "value": 54, "unit": "%"},
      {"measurement": "Kd", "setting": "Albumin", "value": 7.8, "unit": "µM"},
      {"measurement": "fraction unbound", "setting": "Albumin", "value": 0.013}
    ]}
  ]
}
